Measured values taken from ChEMBL document CHEMBL3526009, “Breast cancer resistance protein (ABCG2) determines distribution of genistein phase II metabolites: reevaluation of the roles of ABCG2 in the disposition of genistein” (Drug Metab Dispos, 2012).

Assays:
[1] = Biliary excretion in wild-type FVB mouse treated with genistein measured after 2.5 hrs post intestinal perfusion by UPLC-MS/MS analysis; type: ADME, Bile; conditions: in vivo, other
How it was run: (§1)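 Gallbladder bile taken after 2.5 h of simultaneous small intestine/colon perfusion with 10 μM genistein (HBSS pH 7.4, 0.191 ml/min) in FVB or Bcrp1(−/−) mice (n = 4). Bile diluted 20-fold in HBSS, daidzein internal standard in acetonitrile added, dried and reconstituted. Genistein and conjugates quantified by UPLC-MS/MS.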

[2] = Biliary excretion in BCRP-/- mouse treated with genistein measured after 2.5 hrs post intestinal perfusion by UPLC-MS/MS analysis; type: ADME, Bile; conditions: in vivo, other; how it was run: as §1
Blood = test: Stability in Wistar rat blood at 3 uM up to 4 hrs by UPLC-MS/MS analysis; type: ADME, tissue-based
How it was run: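 Genistein glucuronide mixture (G-7-G plus G-4′-G, 3 μM) with 3.8 μM genistein incubated in fresh rat whole blood, 37°C shaking water bath. Sampled at 0, 60, 120 and 240 min. Reaction stopped with acetonitrile containing daidzein internal standard. Genistein and conjugates quantified by UPLC-MS/MS using multiple reaction monitoring. n = 3.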

[3] = Stability in potassium phosphate buffer at pH 7.4 up to 4 hrs; type: physicochemical; conditions: pH 7.4, 4 h
How it was run: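 Negative control run under the blood-incubation conditions but in 50 mM potassium phosphate buffer, pH 7.4, instead of blood. Genistein glucuronides (G-7-G plus G-4′-G, with aglycone) or sulfates (G-7-S plus G-4′-S, with aglycone) held at 37°C in a shaking water bath up to 4 h. Sampled at 0, 60, 120 and 240 min and read by UPLC-MS/MS.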

With `O=C(O)[C@H]1O[C@@H](Oc2ccc(-c3coc4cc(O)cc(O)c4c3=O)cc2)[C@H](O)[C@@H](O)[C@@H]1O` the Drug excretion [1] was “metabolite_detected”, the Drug excretion [2] was “metabolite_detected” and the Stability (Blood) was “Stable”. The Stability [3] was “Stable”.
